Screens (PubChem BioAssay)
M4 ag: agonists of human muscarinic M4 receptor (CHRM4); P08173; CHO-K1 hM4/Gqi5, Fluo-8 calcium fluorescence; vehicle 0%, full acetylcholine response 100%; activation, % at 3 µM; 360,000 compounds, 0.14% hits;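 active means activation above the run mean over all test wells plus 3 SD, cut at about 32% in these data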;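 further: peak over basal fluorescence ratio per well then scaled between controls; 0% = DMSO wells and 100% = acetylcholine at EC100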
CHRM4 antagonist: antagonists of human muscarinic M4 receptor (CHRM4). CHO-hM4 cells, ACh EC80, Fluo-8 calcium fluorescence. inhibition, % at 3 µM. 360,000 compounds, 0.73% hits. AID 624125;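 active means inhibition above its plate's cutoff, the mean inhibition of sample wells plus 3 SD, cut at about 27% in these data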;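 further: 0% = acetylcholine EC80 with DMSO and 100% = DMSO without agonist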
M4 PAM: potentiates acetylcholine response at human M4 receptor | P08173 | CHO-K1 hM4/Gqi5, Fluo-8 calcium fluorescence, ACh EC20; 0% = ACh EC20, 100% = maximal ACh | activation, % at 3 µM | 360,000 compounds, 0.4% hits | AID 624126;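 active means activation above its plate's cutoff, the mean activation of sample wells plus 3 SD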
CHRM5 PAM: CHRM5 positive allosteric modulation | P08912 | CHO-K1 hM5, Fluo-8 calcium, ACh EC20 PAM; 0% = ACh EC20, 100% = ACh EC100 | activation, % at 3 µM | 360,000 compounds, 0.3% hits | AID 624038;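 active means activation above the run cutoff, the mean activation of all test compounds plus 3 SD, cut at about 18% in these data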
Target sequence (P08912 whole entry, looked up): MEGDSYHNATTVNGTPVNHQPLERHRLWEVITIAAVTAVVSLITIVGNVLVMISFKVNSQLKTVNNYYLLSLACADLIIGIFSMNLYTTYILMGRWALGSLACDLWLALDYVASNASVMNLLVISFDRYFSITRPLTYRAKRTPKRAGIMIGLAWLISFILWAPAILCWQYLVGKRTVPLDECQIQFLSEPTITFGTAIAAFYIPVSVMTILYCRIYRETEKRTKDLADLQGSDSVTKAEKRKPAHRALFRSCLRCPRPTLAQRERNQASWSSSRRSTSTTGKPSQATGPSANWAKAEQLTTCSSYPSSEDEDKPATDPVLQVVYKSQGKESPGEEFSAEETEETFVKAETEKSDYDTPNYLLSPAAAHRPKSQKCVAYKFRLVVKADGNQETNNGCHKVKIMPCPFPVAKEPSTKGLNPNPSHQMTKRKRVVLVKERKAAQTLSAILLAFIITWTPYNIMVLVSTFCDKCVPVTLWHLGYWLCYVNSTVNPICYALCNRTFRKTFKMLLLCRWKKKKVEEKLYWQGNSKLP
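system = human M5 receptor in CHO-K1 cells | compound = one concentration, 3 µM final (nominal) | schedule = Post-acetylcholine fluorescence recording 140 s | signal = Fluo-8 calcium dye fluorescence, kinetic read | benchmarks = low control EC20 acetylcholine (0%), high control EC100 acetylcholine (100%) | repeats = singlicate, one well per test compound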
M5 ag: CHRM5 agonism in calcium assay; P08912; 360,000 compounds, 0.19% hits; CHO-K1 hM5 cells, Fluo-8 calcium fluorescence; 0% DMSO wells, 100% maximal acetylcholine response; activation, % at 3 µM;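 active means activation above the run's mean over test compounds plus 3 SD, cut at about 23% in these data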;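 further: signal is peak over basal fluorescence ratio across the kinetic read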
M5 antag: blocks acetylcholine activation of human M5 receptor. P08912. CHO-hM5 cells, Fluo-8 calcium fluorescence, ACh EC80. inhibition, % at 3 µM. 360,000 compounds, 0.59% hits. AID 624040;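 active means inhibition above a per-plate cutoff, the mean of that plate's test compounds plus 3 SD, cut at about 27% in these data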;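 further: 0% = acetylcholine EC80 with DMSO and 100% = DMSO without agonist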
Numbers without * were called inactive; . = no result given; ! = a repeat was not active. Sampled rows, rich in hits. Any-hit rate of the full collection: about 1.8%.

SMILES	M4 ag	CHRM4 antagonist	M4 PAM	CHRM5 PAM	M5 ag	M5 antag
c1ccc(-c2ccc(-c3n(-c4ccccn4)c4ccccc4[n+]3-c3ccccn3)cc2)cc1	3	-4	-12	-9	-6	-2
Cc1ccc2c(c1N)C(=O)c1ccccc1C2=O	14	14	-2	-12	5	28*
Cc1c(N=Cc2c(O)n(CCc3ccccc3)c(=O)[nH]c2=O)c(=O)n(-c2ccccc2)n1C	2	-3	-7	-5	-6	4
O=C(NC1CCCCC1)N1Cc2cc(-c3ccccc3)ccc2-n2nncc2C1	4	2	-5	-7	-5	4
CCOC(=O)c1c(NS(=O)(=O)c2ccccc2)n(CCCOC)c2nc3ccccc3nc12	3	0	23*	13	7	22
COc1cccc(CNC2CN3CCC2CC3)c1OC (stereo not drawn)	2	25	-11	-24	-6	60*
CC1(C)CSC(=NCc2ccccc2)N1	64*	19	-28	-19	26*	9
COc1ccc(NC(=O)N2C[C@@H]3C[C@@H](C2)c2cccc(=O)n2C3)c(OC)c1	3	-19	4	0	0	5
C[N+]1(C)[C@@H]2CC(OC(=O)[C@H](CO)c3ccccc3)C[C@H]1[C@@H]1O[C@@H]12 (stereo partly drawn)	.	.	.	-18	-1	98*
C[N+](C)(N)CCOC(=O)C(O)(c1ccccc1)C1CCCCC1 (stereo not drawn)	1	99*	-15	-30	-20	99*
COC(=O)C1=C(c2cc3ccccc3o2)C[C@@H]2CC[C@H]1N2C(=O)NC(C)C	2	10	-4	1	-4	14
CC12CCC(=O)CC1CCC1C2C(=O)CC2(C)C1CCC2(C)O (stereo not drawn)	0	2	-3	-2	-1	13
C[N+]1(C)CCC(OC(=O)C(c2ccccc2)c2ccccc2)CC1	0	98*	-16	-19	-2	99*
O=c1[nH]c(=O)n(-c2ccccc2)c(O)c1/C=C/C=Nc1ccccc1	6	-4	2	-5	4	2
CC(=O)OC(C)(C)/C=C/C(=O)[C@](C)(O)C1[C@H](O)C[C@@]2(C)C3CC=C4C(C[C@H](O)C(=O)C4(C)C)[C@]3(C)C(=O)C[C@]12C (stereo partly drawn)	1	-14	24*	14	3	-3
CCCn1ncc(CN2CCCC(C(=O)c3cccc(OC)c3)C2)c1C (stereo not drawn)	1	55*	-23	-19	-11	16
C[N+]12CCC(CC1)C(=C(c1ccccc1)c1ccccc1)C2	1	97*	-16	-19	-9	99*
C=CCn1c(O)c(C=NC2CCN(Cc3ccccc3)CC2)c(=O)[nH]c1=O	1	-7	12*	-2	-8	5
CCCC[N+]12CCC(CC1)C(C(O)(c1ccccc1)c1ccccc1)C2 (stereo not drawn)	0	20	-34	-23	-22	8
Cc1ncoc1C(=O)NCC1=C(c2ccc(S(C)(=O)=O)cc2)C[C@@H]2CC[C@H]1N2CCOc1ccccc1	1	-1	8	3	-3	-7
CC1OC(C[N+](C)(C)C)CC1O (stereo not drawn)	71*	30*	-19	-13	102*	95*
CN1CCN(c2nc3ccccc3o2)CC1	0	-12	-1	1	-18	6
CCC(C(=O)N1C[C@H]2C[C@@H](C1)c1cccc(=O)n1C2)c1ccccc1 (stereo partly drawn)	1	3	-7	-7	0	5
Cc1nc2ccccc2c(=O)n1-c1cccc(O)c1	1	-8	17*	9	-5	0
C=C1C(=O)O[C@@H]2C[C@@H](C)[C@@H]3C=CC(=O)[C@@]3(C)[C@@H](OC(=O)CC(=O)O[C@H]3[C@@H]4C(=C)C(=O)O[C@@H]4C[C@@H](C)[C@@H]4C=CC(=O)[C@]43C)[C@H]12	1	39*	-2	4	-1	14
SMILES	M4 ag	CHRM4 antagonist	M4 PAM	CHRM5 PAM	M5 ag	M5 antag
CCC(c1nnnn1Cc1ccccc1)N1CCC(n2c(=O)[nH]c3ccccc32)CC1 (stereo not drawn)	23	27*	-12	-15	9	14
C[N+](C)(C)Cc1ccccc1	7	-11	-6	-20	89*	65*
C[N+](C)(C)CCOC(=O)CBr	1	-8	0	-15	37*	-1
Cc1nn(CC(C)C)c(Cl)c1C(=O)NC1CCC(C)CC1 (stereo not drawn)	0	2	-3	2	-2	5
CCN1CCN(Cc2cccnc2)CC1	0	-2	-4	0	-1	-2
C[C@]12CC[C@H](O)CC1C(=O)CC1C2CC[C@@]2(C)C1CC[C@@H]2O (stereo partly drawn)	2	-12	4	-3	-5	-3
Brc1cccc(CNCCc2ccc3c(c2)OCO3)c1	1	1	-4	-2	-8	-8
OCC[n+]1c2ccccc2nc2ccc(N3CCOCC3)cc21	0	7	-4	9	5	-3
O=C(Nc1cccc(C(F)(F)F)c1)OC1CN2CCC1CC2 (stereo not drawn)	3	43*	-16	-18	-6	70*
O=C(N/N=C/C1C(=O)NC(=S)N(c2ccccc2)C1=O)c1cc(Br)c(O)c(Br)c1 (stereo not drawn)	7	9	-12	-19	1	30*
CC[n+]1c(/C=C/C=C/c2ccc(N(C)C)cc2)sc2ccccc21	23	55*	-14	-30	-2	51*
O=C(COC(=O)Cc1ccccc1)Nc1nnc(-c2ccccc2)o1	0	2	14	3	5	5
CCOC(=O)CNC(=O)N1Cc2cc(-c3ccc(OC)cc3)ccc2-n2nncc2C1	3	-7	-3	-4	-2	-2
CCc1ccc(N2C(=O)NC(=O)C(Cc3ccc(OC)cc3OC)C2=O)cc1 (stereo not drawn)	2	0	0	2	-2	-7
COC(=O)C1=C(c2ccc(F)cc2OCc2ccccc2)C[C@@H]2CC[C@H]1N2C(=O)NCCOc1ccc(OC)cc1	12	-6	-11	-20	-4	13
O=C(O)C1CN2CCC1CC2 (stereo not drawn)	1	10	1	-10	37*	-1
CCOC(=O)c1cccc(C2=C(CNC(=O)c3cccnc3)[C@H]3CC[C@@H](C2)N3Cc2ccccc2)c1	3	-10	1	1	-3	4
